For data set [1], the system named is HEK293. Put plainly: Cytotoxicity against human HEK293 cells. In kind it is functional, cell-based. In short, it runs like this:
(§1)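 HeLa, BEL-7402, HEK-293, HCT-116 and A549 lines tested by MTT or SRB method, with doxorubicin as positive control.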

The subject of data set [2] is Escherichia coli. Nature of the data set: Antibacterial activity against Escherichia coli after 20 hrs by double dilution method. In kind it is functional, organism-based. In short, it runs like this:
(§2)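 Broth doubling-dilution assay against E. coli, S. aureus, C. albicans and B. subtilis, with chloramphenicol as positive control.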

The test system of data set [3] is Candida albicans. Put plainly: Antifungal activity against Candida albicans by double dilution method. It is filed as functional, organism-based. The gist of the method:
as §2

The subject of data set [4] is Staphylococcus aureus. Put plainly: Antibacterial activity against Staphylococcus aureus after 20 hrs by double dilution method. In kind it is functional, organism-based. The gist of the method: as §2
Data set [5] deals with A549. Nature of the data set: Cytotoxicity against human A549 cells. In kind it is functional, cell-based. In short, it runs like this: as §1
The subject of data set [6] is HeLa. Put plainly: Cytotoxicity against human HeLa cells. In kind it is functional, cell-based. In short, it runs like this:
as §1

For data set [7], the system named is Bacillus subtilis. Nature of the data set: Antibacterial activity against Bacillus subtilis after 20 hrs by double dilution method. It is filed as functional, organism-based. The gist of the method:
as §2

The subject of data set [8] is HCT-116. Nature of the data set: Cytotoxicity against human HCT116 cells. In kind it is functional, cell-based. The gist of the method:
as §1

For data set [9], the system named is Bel-7402. Put plainly: Cytotoxicity against human Bel7402 cells. In kind it is functional, cell-based. In short, it runs like this:
as §1

Data set [10] relates to HepG2. Nature of the data set: Lipid lowering activity in human HepG2 cells assessed as reduction in oleic acid-induced triglyceride level at 2.5 to 10 uM after 24 hrs by oil red O staining based spectrophotometric method. It is filed as functional, cell-based.
The subject of data set [11] is HepG2. Nature of the data set: Lipid lowering activity in human HepG2 cells assessed as reduction in oleic acid-induced intracellular cholesterol level at 2.5 to 10 uM after 24 hrs […]. In kind it is functional, cell-based. The gist of the method: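 HepG2 at 90% confluence treated 24 h with compound (2.5, 5.0, 10.0 μM) or simvastatin 10 μM in high-glucose DMEM containing 100 μM oleic acid. Blank was serum-free DMEM, OA-only as negative control. Intracellular total cholesterol and triglyceride measured with commercial kits per manufacturer. Means ± SEM of at least three experiments.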

Data set [12] deals with HepG2. Put plainly: Cytotoxicity against human HepG2 cells assessed as reduction in cell viability at 20 uM after 20 hrs by MTT assay. It is filed as cell-based. The conditions noted are these: hepg2, 20 h. The gist of the method: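 HepG2 grown in high-glucose DMEM with 10% FBS at 37 °C, 5% CO2. Once confluent, incubated 20 h with compound. Medium then replaced with fresh medium containing 10% sterile-filtered MTT for 4 h. Formazan dissolved in isopropanol, absorbance read at 570 nm with 630 nm reference. Viability expressed as % of blank wells. Means ± SEM of at least three experiments.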

Data set [13] concerns HepG2. Nature of the data set: Lipid lowering activity in human HepG2 cells assessed as reduction in oleic acid-induced lipid accumulation at 2.5 to 10 uM after 24 hrs by oil red O staining based spectrophotometric method. In kind it is functional, cell-based. In short, it runs like this: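 HepG2 in high-glucose DMEM/10% FBS at 37 °C, 5% CO2, grown to 90% confluence. Treated 24 h with compound (2.5, 5.0, 10.0 μM) or simvastatin 10 μM in high-glucose DMEM plus 100 μM oleic acid. Blank was serum-free DMEM alone, negative control OA alone. Neutral lipid by oil-red O staining, read spectrophotometrically at 358 nm. Means ± SEM, ≥3 experiments.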

SMILES strings stand for the structures. Calls of active or inactive are those of the source. No cut-off for these calls is given here.

As for `CCC[C@@H]1C/C=C(\C)C(=O)CC(=O)N[C@H](Cc2ccccc2)C(=O)N2CCC[C@@H]2C(=O)O1`, the result in data set [1], in [2], in [3], in [4], in [5] and in data set [6] was inactive. Moreover, the outcome in [7], in data set [8] and in data set [9] was inactive.

With `CCC[C@@H]1C/C=C(\C)C(=O)CC(=O)N[C@H](Cc2ccccc2)C(=O)N2CCC[C@H]2C(=O)O1`, the result in data set [1], in [2], in data set [3], in [4], in [5] and in data set [6] was inactive. In addition, the result in data set [7], in data set [8] and in data set [9] was inactive. Besides, the result in data set [10], in data set [11] and in [13] was Active. The Activity result in [12] is listed as “Non-Toxic”.
